Results from ChEMBL document CHEMBL4118024, “Tannins and Tannin-Related Derivatives Enhance the (Pseudo-)Halogenating Activity of Lactoperoxidase” (J Nat Prod, 2017).

Assays:
Details in all cases: Bos taurus; call rule not given here
[1] = test system: Oc1cc(O)c2c(c1)O[C@H](c1ccc(O)c(O)c1)[C@H](O)C2; assay: (§1) Induction of H2O2-inactivated bovine milk lactoperoxidase pseudo-halogenating activity assessed as increase in hypothiocyanate formation by measuring substrate Kcat using thiocyanate as substrate by Lineweaver-Burk plot
Procedure, shortened: (§2)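 Bovine milk LPO, lyophilized (about 80% purity), 5 nM final, in PBS (10 mM, pH 7.4) at 37 °C with 2 mM SCN−, 50 μM TNB and 80 μM H2O2. Compounds from 5 or 10 mM DMSO stocks, final 0.01–500 μM. −OSCN formation followed at 412 nm as TNB conversion to DTNB in a plate reader. KM, Vmax, kcat and specificity constant from Lineweaver–Burk plots. Mean ± SD, n = 3.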

[2] = test system: O=C(OC[C@H]1O[C@@H](OC(=O)c2cc(O)c(O)c(O)c2)[C@H](O)[C@@H](OC(=O)c2cc(O)c(O)c(O)c2)[C@@H]1O)c1cc(O)c(O)c(O)c1; assay: as §1; procedure, shortened: as §2
[3] = test system: O=c1oc2c(O)c(O)cc3c(=O)oc4c(O)c(O)cc1c4c23; assay: as §1; procedure, shortened: as §2
[4] = test system: O=C(OC[C@H]1O[C@@H](OC(=O)c2cc(O)c(O)c(O)c2)[C@H](OC(=O)c2cc(O)c(O)c(O)c2)[C@@H](OC(=O)c2cc(O)c(O)c(O)c2)[C@@H]1OC(=O)c1cc(O)c(O)c(O)c1)c1cc(O)c(O)c(O)c1; assay: as §1; procedure, shortened: as §2
O=C(O)c1cc(O)c(O)c(O)c1 [5] = assay: as §1; procedure, shortened: as §2
[6] = test system: O=C1O[C@@H]2[C@@H](OC(=O)c3cc(O)c(O)c(O)c3-c3c1cc(O)c(O)c3O)[C@H](O)O[C@@H]1COC(=O)c3cc(O)c(O)c(O)c3-c3c(O)c(O)c4oc(=O)c5c(c(O)c(O)c6oc(=O)c3c4c65)-c3c(cc(O)c(O)c3O)C(=O)O[C@@H]21; assay: as §1; procedure, shortened: as §2
[7] = test system: O=C(O[C@@H]1Cc2c(O)cc(O)cc2O[C@@H]1c1cc(O)c(O)c(O)c1)c1cc(O)c(O)c(O)c1; assay: as §1; procedure, shortened: as §2
[8] = test system: Oc1cc(O)c2c(c1)O[C@@]1(c3ccc(O)c(O)c3)Oc3cc(O)c4c(c3[C@@H]2[C@H]1O)O[C@H](c1ccc(O)c(O)c1)[C@H](O)C4; assay: as §1; procedure, shortened: as §2
[9] = test system: Oc1cc(O)c2c(c1)O[C@H](c1cc(O)c(O)c(O)c1)[C@H](O)C2; assay: as §1; procedure, shortened: as §2
COC(=O)c1cc(O)c(O)c(O)c1 [10] = assay: as §1; procedure, shortened: as §2
[11] = test system: Oc1cc(O)c2c(c1)O[C@H](c1ccc(O)c(O)c1)[C@H](O)[C@H]2c1c(O)cc(O)c2c1O[C@H](c1ccc(O)c(O)c1)[C@H](O)C2; assay: as §1; procedure, shortened: as §2
[12] = test system: O=C(/C=C/c1ccc(O)c(O)c1)O[C@@H]1C[C@](O)(C(=O)O)C[C@@H](O)[C@H]1O; assay: as §1; procedure, shortened: as §2
[13] = test system: Oc1cc(O)c2c(c1)O[C@H](c1ccc(O)c(O)c1)[C@H](O)[C@H]2c1c(O)cc(O)c2c1O[C@H](c1ccc(O)c(O)c1)[C@H](O)[C@H]2c1c(O)cc(O)c2c1O[C@H](c1ccc(O)c(O)c1)[C@H](O)C2; assay: as §1; procedure, shortened: as §2
[14] = test system: Oc1cc(O)c2c(c1)O[C@H](c1ccc(O)c(O)c1)[C@H](O)C2; assay: (§3) Induction of H2O2-inactivated bovine milk lactoperoxidase pseudo-halogenating activity assessed as increase in hypothiocyanate formation by measuring substrate Km using thiocyanate as substrate by Lineweaver-Burk plot; procedure, shortened: as §2
[15] = test system: O=C(OC[C@H]1O[C@@H](OC(=O)c2cc(O)c(O)c(O)c2)[C@H](O)[C@@H](OC(=O)c2cc(O)c(O)c(O)c2)[C@@H]1O)c1cc(O)c(O)c(O)c1; assay: as §3; procedure, shortened: as §2
[16] = test system: O=c1oc2c(O)c(O)cc3c(=O)oc4c(O)c(O)cc1c4c23; assay: as §3; procedure, shortened: as §2
[17] = test system: O=C(OC[C@H]1O[C@@H](OC(=O)c2cc(O)c(O)c(O)c2)[C@H](OC(=O)c2cc(O)c(O)c(O)c2)[C@@H](OC(=O)c2cc(O)c(O)c(O)c2)[C@@H]1OC(=O)c1cc(O)c(O)c(O)c1)c1cc(O)c(O)c(O)c1; assay: as §3; procedure, shortened: as §2
O=C(O)c1cc(O)c(O)c(O)c1 [18] = assay: as §3; procedure, shortened: as §2
[19] = test system: O=C1O[C@@H]2[C@@H](OC(=O)c3cc(O)c(O)c(O)c3-c3c1cc(O)c(O)c3O)[C@H](O)O[C@@H]1COC(=O)c3cc(O)c(O)c(O)c3-c3c(O)c(O)c4oc(=O)c5c(c(O)c(O)c6oc(=O)c3c4c65)-c3c(cc(O)c(O)c3O)C(=O)O[C@@H]21; assay: as §3; procedure, shortened: as §2
[20] = test system: O=C(O[C@@H]1Cc2c(O)cc(O)cc2O[C@@H]1c1cc(O)c(O)c(O)c1)c1cc(O)c(O)c(O)c1; assay: as §3; procedure, shortened: as §2
[21] = test system: Oc1cc(O)c2c(c1)O[C@@]1(c3ccc(O)c(O)c3)Oc3cc(O)c4c(c3[C@@H]2[C@H]1O)O[C@H](c1ccc(O)c(O)c1)[C@H](O)C4; assay: as §3; procedure, shortened: as §2
[22] = test system: Oc1cc(O)c2c(c1)O[C@H](c1cc(O)c(O)c(O)c1)[C@H](O)C2; assay: as §3; procedure, shortened: as §2
COC(=O)c1cc(O)c(O)c(O)c1 [23] = assay: as §3; procedure, shortened: as §2
[24] = test system: Oc1cc(O)c2c(c1)O[C@H](c1ccc(O)c(O)c1)[C@H](O)[C@H]2c1c(O)cc(O)c2c1O[C@H](c1ccc(O)c(O)c1)[C@H](O)C2; assay: as §3; procedure, shortened: as §2
[25] = test system: O=C(/C=C/c1ccc(O)c(O)c1)O[C@@H]1C[C@](O)(C(=O)O)C[C@@H](O)[C@H]1O; assay: as §3; procedure, shortened: as §2
[26] = test system: Oc1cc(O)c2c(c1)O[C@H](c1ccc(O)c(O)c1)[C@H](O)[C@H]2c1c(O)cc(O)c2c1O[C@H](c1ccc(O)c(O)c1)[C@H](O)[C@H]2c1c(O)cc(O)c2c1O[C@H](c1ccc(O)c(O)c1)[C@H](O)C2; assay: as §3; procedure, shortened: as §2
[27] = test system: Oc1cc(O)c2c(c1)O[C@H](c1ccc(O)c(O)c1)[C@H](O)C2; assay: (§4) Induction of H2O2-inactivated bovine milk lactoperoxidase pseudo-halogenating activity assessed as increase in hypothiocyanate formation by measuring ratio of Kcat to Km for substrate using thiocyanate as substrate by Lineweaver-Burk plot; procedure, shortened: as §2
[28] = test system: O=C(OC[C@H]1O[C@@H](OC(=O)c2cc(O)c(O)c(O)c2)[C@H](O)[C@@H](OC(=O)c2cc(O)c(O)c(O)c2)[C@@H]1O)c1cc(O)c(O)c(O)c1; assay: as §4; procedure, shortened: as §2
[29] = test system: O=c1oc2c(O)c(O)cc3c(=O)oc4c(O)c(O)cc1c4c23; assay: as §4; procedure, shortened: as §2
O=C(O)c1cc(O)c(O)c(O)c1 [30] = assay: as §4; procedure, shortened: as §2
[31] = test system: O=C1O[C@@H]2[C@@H](OC(=O)c3cc(O)c(O)c(O)c3-c3c1cc(O)c(O)c3O)[C@H](O)O[C@@H]1COC(=O)c3cc(O)c(O)c(O)c3-c3c(O)c(O)c4oc(=O)c5c(c(O)c(O)c6oc(=O)c3c4c65)-c3c(cc(O)c(O)c3O)C(=O)O[C@@H]21; assay: as §4; procedure, shortened: as §2
[32] = test system: O=C(O[C@@H]1Cc2c(O)cc(O)cc2O[C@@H]1c1cc(O)c(O)c(O)c1)c1cc(O)c(O)c(O)c1; assay: as §4; procedure, shortened: as §2
[33] = test system: Oc1cc(O)c2c(c1)O[C@@]1(c3ccc(O)c(O)c3)Oc3cc(O)c4c(c3[C@@H]2[C@H]1O)O[C@H](c1ccc(O)c(O)c1)[C@H](O)C4; assay: as §4; procedure, shortened: as §2
[34] = test system: Oc1cc(O)c2c(c1)O[C@H](c1cc(O)c(O)c(O)c1)[C@H](O)C2; assay: as §4; procedure, shortened: as §2
COC(=O)c1cc(O)c(O)c(O)c1 [35] = assay: as §4; procedure, shortened: as §2
[36] = test system: Oc1cc(O)c2c(c1)O[C@H](c1ccc(O)c(O)c1)[C@H](O)[C@H]2c1c(O)cc(O)c2c1O[C@H](c1ccc(O)c(O)c1)[C@H](O)C2; assay: as §4; procedure, shortened: as §2
[37] = test system: O=C(/C=C/c1ccc(O)c(O)c1)O[C@@H]1C[C@](O)(C(=O)O)C[C@@H](O)[C@H]1O; assay: as §4; procedure, shortened: as §2
[38] = test system: Oc1cc(O)c2c(c1)O[C@H](c1ccc(O)c(O)c1)[C@H](O)[C@H]2c1c(O)cc(O)c2c1O[C@H](c1ccc(O)c(O)c1)[C@H](O)[C@H]2c1c(O)cc(O)c2c1O[C@H](c1ccc(O)c(O)c1)[C@H](O)C2; assay: as §4; procedure, shortened: as §2

Lactoperoxidase (Bos taurus) (from UniProt P80025)
kcat [1]: 41.4 s⁻¹ | kcat [2]: 63.7 s⁻¹ | kcat [3]: 29.3 s⁻¹ | kcat [4]: Not Active | kcat (O=C(O)c1cc(O)c(O)c(O)c1 [5]): 30.9 s⁻¹ | kcat [6]: 11.8 s⁻¹ | kcat [7]: 13.9 s⁻¹ | kcat [8]: 60 s⁻¹ | kcat [9]: 13.9 to 43.6 s⁻¹ | kcat (COC(=O)c1cc(O)c(O)c(O)c1 [10]): 80.3 s⁻¹ | kcat [11]: 4.53 s⁻¹ | kcat [12]: 60.6 s⁻¹ | kcat [13]: 6.43 s⁻¹ | Km [14]: 0.61 µM | Km [15]: 1.37 µM | Km [16]: 0.3 µM | Km [17]: Not Active | Km (O=C(O)c1cc(O)c(O)c(O)c1 [18]): 177 µM | Km [19]: 10.6 µM | Km [20]: 0.32 µM | Km [21]: 12.7 µM | Km [22]: 0.32 to 0.81 µM | Km (COC(=O)c1cc(O)c(O)c(O)c1 [23]): 1.24 µM | Km [24]: 0.37 µM | Km [25]: 1.26 µM | Km [26]: 8.41 µM | kcat/Km [27]: 6.84e+07 M⁻¹ s⁻¹ | kcat/Km [28]: 5.03e+07 M⁻¹ s⁻¹ | kcat/Km [29]: 9.83e+07 M⁻¹ s⁻¹ | kcat/Km (O=C(O)c1cc(O)c(O)c(O)c1 [30]): 200000 M⁻¹ s⁻¹ | kcat/Km [31]: 1.1e+06 M⁻¹ s⁻¹ | kcat/Km [32]: 4.38e+07 M⁻¹ s⁻¹ | kcat/Km [33]: 4.74e+06 M⁻¹ s⁻¹ | kcat/Km [34]: 5.37e+07 M⁻¹ s⁻¹ | kcat/Km (COC(=O)c1cc(O)c(O)c(O)c1 [35]): 6.47e+07 M⁻¹ s⁻¹ | kcat/Km [36]: 1.21e+07 M⁻¹ s⁻¹ | kcat/Km [37]: 4.81e+07 M⁻¹ s⁻¹ | kcat/Km [38]: 800000 M⁻¹ s⁻¹
